Assay results taken from ChEMBL document CHEMBL3774374, “The Effect of Small Molecules on Sterol Homeostasis: Measuring 7-Dehydrocholesterol in Dhcr7-Deficient Neuro2a Cells and Human Fibroblasts” (J Med Chem, 2016).
Activity calls are given as the source filed them. No cut-off for these calls is given here.

Tests used:
[1] = target: T1, Delta(24)-sterol reductase (Mus musculus) (UniProt Q8VCH6); experiment: Inhibition of DR24 in Dhcr7-deficient mouse Neuro2a cells assessed as decrease in 7-DHC levels at 1 uM by LC-MS/GC-MS analysis; assay type: cell-based
T1 sequence (whole entry): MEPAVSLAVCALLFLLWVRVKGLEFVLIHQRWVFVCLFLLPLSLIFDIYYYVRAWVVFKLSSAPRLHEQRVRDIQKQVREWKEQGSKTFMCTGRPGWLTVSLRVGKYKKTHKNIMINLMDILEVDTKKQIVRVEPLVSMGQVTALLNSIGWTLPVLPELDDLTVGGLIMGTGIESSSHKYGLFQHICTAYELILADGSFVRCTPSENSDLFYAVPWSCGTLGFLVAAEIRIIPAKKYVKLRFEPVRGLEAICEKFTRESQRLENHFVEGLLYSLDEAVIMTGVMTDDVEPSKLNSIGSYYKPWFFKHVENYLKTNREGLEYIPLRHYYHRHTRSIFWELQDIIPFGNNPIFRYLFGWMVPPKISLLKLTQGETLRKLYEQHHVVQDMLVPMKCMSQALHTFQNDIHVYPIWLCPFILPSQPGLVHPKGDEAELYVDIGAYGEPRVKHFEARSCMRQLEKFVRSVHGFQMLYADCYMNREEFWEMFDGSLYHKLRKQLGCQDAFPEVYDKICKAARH
Summary of the method: (§1)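 Dhcr7-deficient Neuro2a cells (13000/well, 0.5% FBS medium) on predeposited compound, 24 h at 37 °C. Hoechst-stained and imaged to count cells. Lysed in methanol containing isotope-labelled sterol standards, derivatized with PTAD 20 min at RT, then isocratic C18 UPLC-MS/SRM. Remaining extract silylated with BSTFA for GC-MS, quantified against d7-cholesterol. Follow-up runs in triplicate.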

[2] = target: T2, 3-hydroxy-3-methylglutaryl-coenzyme A reductase (Mus musculus) (UniProt Q01237); experiment: Inhibition of HMGCoA reductase in Dhcr7-deficient mouse Neuro2a cells assessed as decrease in 7-DHC levels at 1 uM by LC-MS/GC-MS analysis; assay type: cell-based; summary of the method: as §1
T2 sequence (whole entry): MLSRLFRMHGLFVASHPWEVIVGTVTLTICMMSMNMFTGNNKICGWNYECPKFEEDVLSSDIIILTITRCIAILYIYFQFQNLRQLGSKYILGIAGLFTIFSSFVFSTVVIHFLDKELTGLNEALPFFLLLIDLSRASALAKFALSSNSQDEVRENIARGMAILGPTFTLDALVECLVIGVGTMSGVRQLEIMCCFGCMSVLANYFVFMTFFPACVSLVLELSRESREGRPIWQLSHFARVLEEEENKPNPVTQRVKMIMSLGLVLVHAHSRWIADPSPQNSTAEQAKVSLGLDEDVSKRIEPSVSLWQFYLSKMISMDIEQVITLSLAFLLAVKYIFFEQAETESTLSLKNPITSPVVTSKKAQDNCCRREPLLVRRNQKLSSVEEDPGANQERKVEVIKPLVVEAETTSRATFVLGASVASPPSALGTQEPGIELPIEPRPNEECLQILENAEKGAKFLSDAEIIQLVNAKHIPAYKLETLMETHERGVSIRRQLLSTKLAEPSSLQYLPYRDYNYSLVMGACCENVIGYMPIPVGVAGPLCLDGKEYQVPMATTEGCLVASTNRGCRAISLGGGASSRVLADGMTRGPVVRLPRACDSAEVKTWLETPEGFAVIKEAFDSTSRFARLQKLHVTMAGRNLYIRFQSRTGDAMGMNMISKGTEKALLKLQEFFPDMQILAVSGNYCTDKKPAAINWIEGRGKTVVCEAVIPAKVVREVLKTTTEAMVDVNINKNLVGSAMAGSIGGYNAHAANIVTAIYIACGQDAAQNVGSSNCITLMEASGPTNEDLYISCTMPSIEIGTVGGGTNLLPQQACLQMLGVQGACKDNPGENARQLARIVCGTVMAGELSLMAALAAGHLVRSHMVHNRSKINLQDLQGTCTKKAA

[3] = system: N2a; experiment: Decrease in 7-DHC levels in Dhcr7-deficient mouse Neuro2a cells at 1 uM by LC-MS/GC-MS analysis; assay type: functional, cell-based; summary of the method: as §1
[4] = target: T3, 3-beta-hydroxysteroid-Delta(8),Delta(7)-isomerase (Mus musculus) (UniProt P70245); experiment: Inhibition of delta 8-7 isomerase in Dhcr7-deficient mouse Neuro2a cells assessed as decrease in 7-DHC levels at 1 uM by LC-MS/GC-MS analysis; assay type: cell-based; summary of the method: as §1
T3 sequence (whole entry): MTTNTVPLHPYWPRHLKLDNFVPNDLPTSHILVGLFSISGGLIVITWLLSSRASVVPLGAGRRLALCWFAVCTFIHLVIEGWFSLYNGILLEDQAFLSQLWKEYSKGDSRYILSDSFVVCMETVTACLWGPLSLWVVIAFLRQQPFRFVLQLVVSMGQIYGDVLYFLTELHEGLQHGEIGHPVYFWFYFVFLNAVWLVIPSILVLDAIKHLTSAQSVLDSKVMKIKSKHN

CC(=O)[C@H]1CC[C@H]2[C@@H]3CCC4=CC(=O)CC[C@]4(C)[C@H]3CC[C@]12C
inhibition [1]: Active

CCC(C)(C)C(=O)O[C@H]1C[C@@H](C)C=C2C=C[C@H](C)[C@H](CC[C@@H]3C[C@@H](O)CC(=O)O3)[C@H]21
7-DHC decrease call (active/inactive) [2]: Active

CCCC1O[C@@H]2C[C@H]3[C@@H]4CCC5=CC(=O)C=C[C@]5(C)[C@H]4[C@@H](O)C[C@]3(C)[C@]2(C(=O)CO)O1 (stereo partly specified)
Activity [3]: Active

CCN(CC)CCO[C@H]1CC[C@@]2(C)C(=CC[C@@H]3[C@@H]2CC[C@]2(C)C(=O)CC[C@@H]32)C1
Activity [3]: Active

CCN(CC)CCOc1ccc(C(O)(Cc2ccc(Cl)cc2)c2ccc(C)cc2)cc1 (stereo unspecified)
inhibition [4]: Active
inhibition [1]: Active

CC[C@H](C)C(=O)O[C@H]1CCC=C2C=C[C@H](C)[C@H](CC[C@@H]3C[C@@H](O)CC(=O)O3)[C@H]21
7-DHC decrease call (active/inactive) [2]: Active

CC[C@H](C)C(=O)O[C@H]1C[C@@H](C)C=C2C=C[C@H](C)[C@H](CC[C@@H]3C[C@@H](O)CC(=O)O3)[C@H]21
7-DHC decrease call (active/inactive) [2]: Active

CC[C@H](C)C(=O)O[C@H]1C[C@H](O)C=C2C=C[C@H](C)[C@H](CC[C@@H](O)C[C@@H](O)CC(=O)O)[C@H]21
7-DHC decrease call (active/inactive) [2]: Active

CCc1c(C)[nH]c2c1C(=O)C(CN1CCOCC1)CC2 (stereo unspecified)
inhibition [1]: Active

CN(C)CCC=C1c2ccccc2COc2ccccc21
inhibition [1]: Active

CN1CCN(CCCN2c3ccccc3Sc3ccc(C(F)(F)F)cc32)CC1
inhibition [1]: Active

CN1CCN(CCCN2c3ccccc3Sc3ccc(Cl)cc32)CC1
inhibition [4]: Active
inhibition [1]: Active

CN1CC[C@]2(c3cccc(O)c3)Cc3nc4ccccc4cc3C[C@H]2C1
inhibition [1]: Active

CO[C@H]1O[C@@H]2O[C@@]3(C)CC[C@H]4[C@H](C)CC[C@@H]([C@H]1C)[C@@]24OO3
7-DHC decrease call (active/inactive) [2]: Active
